For 6 compounds, MIC and Activity results are on record in ChEMBL document CHEMBL3286335, “Synthesis of 2,3,6-trideoxy sugar triazole hybrids as potential new broad spectrum antimicrobial agents” (Eur J Med Chem, 2014).

Converted amounts (≈) assume the structure as drawn.

For data set [1], the system named is Staphylococcus aureus. The data set can be described thus: Antimicrobial activity against Staphylococcus aureus ATCC 25923 after 24 hrs by microbroth dilution method. The class given is functional. The following applies: ATCC 25923, 24 h. The procedure, abridged:
(§1)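 Broth microdilution per NCCLS guidelines. Bacteria in Mueller-Hinton broth; fungi in MOPS-buffered RPMI 1640. Test compounds at 50-0.36 µg/mL, standard drugs over 32-0.0018 µg/mL. Inoculum 1-5 × 10^3 cells/mL, 35 °C in a moist chamber. A492 read at 24 h for bacteria, 48 h for C. albicans, 72 h for A. fumigatus, C. neoformans and S. schenckii, 96 h for T. mentagrophytes. MIC taken as 90% growth inhibition relative to growth control.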
In general terms: Broth dilution looks for growth in wells or tubes with falling amounts of substance.

Data set [2] concerns Staphylococcus aureus. Put plainly: Antimicrobial activity against methicillin-resistant Staphylococcus aureus after 24 hrs by microbroth dilution method. Type of data set: functional. The procedure, abridged:
(§2)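 Microbroth dilution in Mueller Hinton broth, following NCCLS guidelines. Test compounds were run at 50-0.36 µg/mL against an initial inoculum of 1-5 × 10^3 cells/mL. Plates were incubated in a moist chamber at 35 °C, and absorbance at 492 nm was read after 24 h. MIC was taken as 90% growth inhibition relative to the growth control.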

The next data set relates to Klebsiella pneumoniae. The data set can be described thus: Antimicrobial activity against Klebsiella pneumoniae ATCC 27736 after 24 hrs by microbroth dilution method. The class given is functional. The conditions noted are these: ATCC 27736, 24 h. A digest of the protocol: as §1
The subject of another data set is Escherichia coli. Put plainly: Antimicrobial activity against Escherichia coli ATCC 9637 after 24 hrs by microbroth dilution method. The following applies: ATCC 9637, 24 h. The class given is functional. A digest of the protocol: as §1
The subject of a further data set is Pseudomonas aeruginosa. Put plainly: Antimicrobial activity against Pseudomonas aeruginosa ATCC BAA-427 after 24 hrs by microbroth dilution method. Type of data set: functional. The following applies: ATCC BAA-427, 24 h. A digest of the protocol:
as §1

The subject of data set [3] is Staphylococcus aureus. The data set can be described thus: Antimicrobial activity against vancomycin-resistant Staphylococcus aureus after 24 hrs by microbroth dilution method. The class given is functional. A digest of the protocol: as §2
A further data set has as its system Candida albicans. Put plainly: Antimicrobial activity against Candida albicans after 48 hrs by microbroth dilution method. Type of data set: functional. A digest of the protocol: as §1
For another data set, the system named is Aspergillus fumigatus. Put plainly: Antimicrobial activity against Aspergillus fumigatus after 72 hrs by microbroth dilution method. Type of data set: functional. A digest of the protocol: as §1
For the next data set, the system named is Cryptococcus neoformans. The data set can be described thus: Antimicrobial activity against Cryptococcus neoformans after 72 hrs by microbroth dilution method. The class given is functional. A digest of the protocol:
as §1

A further data set has as its system Sporothrix schenckii. The data set can be described thus: Antimicrobial activity against Sporothrix schenckii after 72 hrs by microbroth dilution method. The class given is functional. The procedure, abridged:
as §1

Data set [4] has as its system Trichophyton mentagrophytes. The data set can be described thus: Antimicrobial activity against Trichophyton mentagrophytes after 96 hrs by microbroth dilution method. The class given is functional. A digest of the protocol: as §1
For data set [5], the system named is L929. Put plainly: Cytotoxicity against mouse L929 cells assessed as change in morphology at MIC after 24 hrs using Giemsa staining by phase contrast microscopy. The class given is cell-based. The conditions noted are these: l929, 24 h. The procedure, abridged:
(§3)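 Mouse fibroblast L929 cells grown in DMEM with 10% FBS and antibiotic/antimycotic at 37 °C, 5% CO2. Medium switched to serum-free DMEM at 90% confluency, then compounds added (DMSO stocks) for 24 h. Cells fixed, stained with Giemsa for 30 min at 37 °C, washed with PBS, air dried and examined by phase-contrast microscopy.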

Data set [6] has as its system L929. The data set can be described thus: Cytotoxicity against mouse L929 cells assessed as reduction in cell viability after 24 hrs by MTT assay. Type of data set: cell-based. The following applies: l929, 24 h. The procedure, abridged:
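L929 fibroblasts in DMEM with 10% FBS at 37 °C, 5% CO2. Seeded at 1×10^3 cells per well, switched to serum-free DMEM at 90% confluency. Compounds from 1 mg/mL DMSO stocks tested at nine twofold dilutions for 24 h. MTT readout: viability = (A570−A630) sample / (A570−A630) control × 100.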
On the technique in general: Tetrazolium assays rely on reduction of a dye to a coloured formazan, in cell work by metabolically active cells.

For data set [7], the system named is L929. Put plainly: Cytotoxicity against mouse L929 cells assessed as change in morphology at 50 ug/ml after 24 hrs using Giemsa staining by phase contrast microscopy. The conditions noted are these: l929, 24 h. Type of data set: cell-based. A digest of the protocol: as §3

A word on the MIC: it is the least concentration at which growth counts as inhibited. In the case of `CC(C)CCO[C@@H]1C=CC(=O)[C@@H](Cn2cc(CCCCl)nn2)O1`, the MIC in the data set on Staphylococcus aureus [1] stood at 1.56 µg/mL (≈ 4.56 µM); with Staphylococcus aureus [2], 6.25 µg/mL (≈ 18.3 µM); in the data set on Klebsiella pneumoniae, 3.12 µg/mL (≈ 9.13 µM); in the data set on Escherichia coli, 50 µg/mL (≈ 146 µM); with Pseudomonas aeruginosa, 50 µg/mL (≈ 146 µM); against Staphylococcus aureus [3], 6.25 µg/mL (≈ 18.3 µM). The MIC came to 25 µg/mL (≈ 73.1 µM) with Candida albicans; 50 µg/mL (≈ 146 µM) in the data set with Aspergillus fumigatus; 50 µg/mL (≈ 146 µM) in the data set on Cryptococcus neoformans; 12.5 µg/mL (≈ 36.6 µM) in the data set on Sporothrix schenckii; 50 µg/mL (≈ 146 µM) in [4]. Also, the Activity entry with L929 [5] is on record as “Non-toxic”; with L929 [6] it was “Dose-dependent effect”; with L929 [7] it was “Toxic”.
With `CCCCCc1cn(C[C@H]2O[C@H](OCCC(C)C)C=CC2=O)nn1`, the MIC in the data set on Staphylococcus aureus [1] was 3.12 µg/mL (≈ 9.3 µM); in the data set with Staphylococcus aureus [2] it was 6.25 µg/mL (≈ 18.6 µM); in the data set on Klebsiella pneumoniae, 3.12 µg/mL (≈ 9.3 µM); in the data set with Escherichia coli, more than 50 µg/mL; in the data set with Pseudomonas aeruginosa, more than 50 µg/mL; against Staphylococcus aureus [3] it was 6.25 µg/mL (≈ 18.6 µM). The MIC in the data set with Candida albicans was more than 50 µg/mL; in the data set on Aspergillus fumigatus, more than 50 µg/mL; in the data set with Cryptococcus neoformans, more than 50 µg/mL; with Sporothrix schenckii it was 12.5 µg/mL (≈ 37.3 µM); in [4], 3.12 µg/mL (≈ 9.3 µM). Further, the Activity result is “Non-toxic” in the data set on L929 [5], “Dose-dependent effect” in the data set with L929 [6] and “Toxic” with L929 [7].
Consider `CCCCCCc1cn(C[C@H]2O[C@H](OCCC(C)C)C=CC2=O)nn1`, for which the MIC against Staphylococcus aureus [1] was 3.12 µg/mL (≈ 8.93 µM); against Staphylococcus aureus [2], 6.25 µg/mL (≈ 17.9 µM); in the data set with Klebsiella pneumoniae it was 1.56 µg/mL (≈ 4.46 µM); with Escherichia coli, more than 50 µg/mL; in the data set on Pseudomonas aeruginosa, more than 50 µg/mL; against Staphylococcus aureus [3], 6.25 µg/mL (≈ 17.9 µM). The MIC in the data set on Candida albicans is more than 50 µg/mL; in the data set with Aspergillus fumigatus, more than 50 µg/mL; with Cryptococcus neoformans it was more than 50 µg/mL; with Sporothrix schenckii, 25 µg/mL (≈ 71.5 µM); in [4], 12.5 µg/mL (≈ 35.8 µM). The Activity result in the data set with L929 [5] was “Non-toxic”; in the data set with L929 [6], “Dose-dependent effect”; with L929 [7], “Toxic”.
`CC(C)CCO[C@@H]1C=CC(=O)[C@@H](Cn2cc(C=O)nn2)O1`: the MIC was 50 µg/mL (≈ 170 µM) in the data set with Staphylococcus aureus [1]; more than 50 µg/mL against Staphylococcus aureus [2]; 50 µg/mL (≈ 170 µM) against Klebsiella pneumoniae; 50 µg/mL (≈ 170 µM) against Escherichia coli; 50 µg/mL (≈ 170 µM) with Pseudomonas aeruginosa; more than 50 µg/mL with Staphylococcus aureus [3]. The MIC is more than 50 µg/mL against Candida albicans; 25 µg/mL (≈ 85.2 µM) in the data set on Aspergillus fumigatus; 50 µg/mL (≈ 170 µM) against Cryptococcus neoformans; 25 µg/mL (≈ 85.2 µM) with Sporothrix schenckii; 3.12 µg/mL (≈ 10.6 µM) in [4]. The Activity entry in the data set with L929 [5] is listed as “Non-toxic”; with L929 [6], “Dose-dependent effect”; in the data set on L929 [7], “Toxic”.
As to `CC(C)CCO[C@@H]1C=CC(=O)[C@@H](Cn2cc(C(C)(C)C)nn2)O1`, the MIC against Staphylococcus aureus [1] is 1.56 µg/mL (≈ 4.85 µM); in the data set on Staphylococcus aureus [2], 12.5 µg/mL (≈ 38.9 µM); in the data set on Klebsiella pneumoniae it was more than 50 µg/mL; in the data set on Escherichia coli, more than 50 µg/mL; against Pseudomonas aeruginosa, more than 50 µg/mL; against Staphylococcus aureus [3], 12.5 µg/mL (≈ 38.9 µM). Moreover, the MIC is 25 µg/mL (≈ 77.8 µM) in the data set on Candida albicans; more than 50 µg/mL with Aspergillus fumigatus; 25 µg/mL (≈ 77.8 µM) with Cryptococcus neoformans; 12.5 µg/mL (≈ 38.9 µM) in the data set on Sporothrix schenckii; more than 50 µg/mL in data set [4]. Moreover, the figures for the Activity result with L929 [5], in the data set with L929 [6] and in the data set with L929 [7] were “Non-toxic”, “Dose-dependent effect” and “Toxic”, respectively.
`CC(C)CCO[C@@H]1C=CC(=O)[C@@H](Cn2cc(-c3ccccc3)nn2)O1`: the MIC in the data set on Staphylococcus aureus [1] amounted to 6.25 µg/mL (≈ 18.3 µM); in the data set on Staphylococcus aureus [2], 12.5 µg/mL (≈ 36.6 µM); in the data set with Klebsiella pneumoniae, 3.12 µg/mL (≈ 9.14 µM); with Escherichia coli, 50 µg/mL (≈ 146 µM); in the data set with Pseudomonas aeruginosa, 50 µg/mL (≈ 146 µM); against Staphylococcus aureus [3], 12.5 µg/mL (≈ 36.6 µM). For the same compound, the MIC was 12.5 µg/mL (≈ 36.6 µM) in the data set with Candida albicans; 50 µg/mL (≈ 146 µM) with Aspergillus fumigatus; 25 µg/mL (≈ 73.2 µM) against Cryptococcus neoformans; 12.5 µg/mL (≈ 36.6 µM) in the data set on Sporothrix schenckii; 50 µg/mL (≈ 146 µM) in data set [4]. Moreover, the Activity result in the data set on L929 [5] was “Non-toxic”; in the data set on L929 [6] it was “Dose-dependent effect”; with L929 [7], “Toxic”.
